Reference: ChEMBL document CHEMBL1157101, “A series of alpha-heterocyclic carboxaldehyde thiosemicarbazones inhibit topoisomerase IIalpha catalytic activity” (J Med Chem, 2010)
Structures can show the parent of a compound that is named as a salt. Calls of active or inactive are those of the source. The calls are words filed in the database; no cut-off is given here.

Legend:
SGC-7901 = assay: Antiproliferative activity against human SGC7901 cells after 72 hrs by sulforhodamine B assay; format: functional, cell-based; settings: SGC-7901, 72 h
In short: (§1)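 Cells seeded and exposed in triplicate to graded compound concentrations for 72 h. Suspension cells read by MTT conversion to coloured product; adherent cells read by sulforhodamine B. IC50 (50% growth inhibition versus untreated control) derived by the Logit method.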

HL-60 = assay: Antiproliferative activity against human HL60 cells after 72 hrs by sulforhodamine B assay; format: functional, cell-based; settings: HL-60, 72 h, in the assay text read “MTT assay” for “sulforhodamine B assay”; in short: as §1
HeLa = assay: Antiproliferative activity against human HeLa cells after 72 hrs by sulforhodamine B assay; format: functional, cell-based; in short: as §1
HT-29 [1] = assay: Antiproliferative activity against human HT-29 cells after 72 hrs by sulforhodamine B assay; format: functional, cell-based; settings: HT-29, 72 h; in short: as §1
[2] = target: T1, DNA topoisomerase 2-alpha (Homo sapiens, UniProt P11388); assay: Inhibition of human topoisomerase 2 alpha-mediated decatenation of kDNA at 100 uM after 15 mins
T1 sequence (P11388 whole entry): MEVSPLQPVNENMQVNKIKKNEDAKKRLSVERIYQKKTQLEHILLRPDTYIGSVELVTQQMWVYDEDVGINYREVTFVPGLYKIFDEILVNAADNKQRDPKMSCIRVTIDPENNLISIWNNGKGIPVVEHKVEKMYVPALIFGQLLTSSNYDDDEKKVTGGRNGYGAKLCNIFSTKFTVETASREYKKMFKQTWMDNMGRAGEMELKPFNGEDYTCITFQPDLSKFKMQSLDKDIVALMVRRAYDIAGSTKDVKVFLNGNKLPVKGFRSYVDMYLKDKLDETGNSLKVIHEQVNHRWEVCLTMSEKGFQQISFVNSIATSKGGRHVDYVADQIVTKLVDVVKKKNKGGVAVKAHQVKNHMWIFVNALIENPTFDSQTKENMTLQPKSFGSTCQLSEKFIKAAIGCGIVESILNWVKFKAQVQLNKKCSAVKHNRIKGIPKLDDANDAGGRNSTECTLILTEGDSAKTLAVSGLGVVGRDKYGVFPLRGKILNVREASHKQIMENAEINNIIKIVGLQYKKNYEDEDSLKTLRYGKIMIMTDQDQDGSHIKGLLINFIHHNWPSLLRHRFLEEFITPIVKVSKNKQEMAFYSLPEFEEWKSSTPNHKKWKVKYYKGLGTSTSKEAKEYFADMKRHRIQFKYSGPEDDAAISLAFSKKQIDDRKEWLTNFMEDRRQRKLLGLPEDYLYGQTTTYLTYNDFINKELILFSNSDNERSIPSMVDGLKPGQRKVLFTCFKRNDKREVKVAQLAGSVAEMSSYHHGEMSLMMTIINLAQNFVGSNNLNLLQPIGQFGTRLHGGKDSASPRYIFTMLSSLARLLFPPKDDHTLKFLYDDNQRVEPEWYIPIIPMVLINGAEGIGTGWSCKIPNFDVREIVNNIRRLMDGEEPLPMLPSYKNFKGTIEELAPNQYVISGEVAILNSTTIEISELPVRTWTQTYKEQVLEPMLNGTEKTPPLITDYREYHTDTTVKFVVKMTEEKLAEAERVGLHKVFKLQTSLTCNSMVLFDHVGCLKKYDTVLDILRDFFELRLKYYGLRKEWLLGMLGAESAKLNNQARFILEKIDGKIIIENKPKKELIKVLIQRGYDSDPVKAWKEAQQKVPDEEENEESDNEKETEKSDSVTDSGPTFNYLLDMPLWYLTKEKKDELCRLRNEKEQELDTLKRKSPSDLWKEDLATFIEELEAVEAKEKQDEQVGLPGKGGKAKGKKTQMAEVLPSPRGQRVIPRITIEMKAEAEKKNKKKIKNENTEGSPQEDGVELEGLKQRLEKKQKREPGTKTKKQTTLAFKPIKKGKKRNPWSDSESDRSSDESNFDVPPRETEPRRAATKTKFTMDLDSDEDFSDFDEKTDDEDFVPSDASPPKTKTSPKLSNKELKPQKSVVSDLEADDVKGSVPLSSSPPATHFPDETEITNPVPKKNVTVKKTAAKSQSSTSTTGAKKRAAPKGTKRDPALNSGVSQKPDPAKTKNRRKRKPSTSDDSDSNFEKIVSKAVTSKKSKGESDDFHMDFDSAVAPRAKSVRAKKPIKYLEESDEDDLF

CCRF S-180 = assay: Antitumor activity against mouse S180 cells transplanted in Kunming mouse assessed as inhibition of tumor growth at 50 mg/kg/day, iv for 2 days; format: functional; settings: CCRF S-180, 48 h
In short: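 Female Kunming mice, 7 weeks old, 18-22 g, were inoculated sc in the right armpit with S-180 sarcoma. Dosing started the next day: the drug iv, vehicle controls normal saline. After treatment, mice were killed, and solid tumors were excised and weighed. Inhibitory rate (%) = (mean control tumor weight − mean treated tumor weight)/mean control tumor weight × 100.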

Mus musculus = assay: Toxicity in Kunming mouse bearing mouse S180 cells assessed as change in body weight at 50 mg/kg/day, ip for 2 days (reference value: 18.1 g); format: organism-based, CCRF S-180; design: route intraperitoneal; settings: in vivo, 48 h
Nucleic Acid [3] = assay: Inhibition of Fenton's reaction mediated DNA strand break in Escherichia coli pBR322 at 0.1 to 1 uM by gel electrophoresis; format: nucleic-acid assay
In short: (§2)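 pBR322 (0.2 μg) incubated 30 min at room temperature in 13 mM Hepes pH 7.2 with 1 mM H2O2 and 10 μM FeSO4 plus compound. Run on 1% agarose containing 0.1 μg/mL ethidium bromide at 90 V for 60 min. Bands quantified; % supercoiled = 1.4SC/(L+OC+1.4SC)×100.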

HT-29 [4] = assay: Cell cycle arrest in nocodazole pretreated human HT-29 cells assessed as accumulation at M phase at 10 uM after 24 hrs; format: functional, cell-based
In short: (§3)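 HT-29 cells stained with propidium iodide; cell-cycle distribution determined by flow cytometry.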

HT-29 [5] = assay: Cell cycle arrest in nocodazole pretreated human HT-29 cells assessed as accumulation at M phase at 5 uM after 24 hrs; format: functional, cell-based; in short: as §3
Nucleic Acid [6] = assay: Inhibition of Fenton's reaction mediated DNA strand break in Escherichia coli pBR322 at 1 to 100 uM by gel electrophoresis; format: nucleic-acid assay; in short: as §2
Nucleic Acid [7] = assay: Inhibition of Fenton's reaction mediated DNA strand break in Escherichia coli pBR322 by gel electrophoresis; format: nucleic-acid assay; in short: as §2
[8] = target: T1, DNA topoisomerase 2-alpha; assay: Inhibition of human topoisomerase 2alpha-mediated relaxation of pBR322 up to 125 uM
KB = assay: Antiproliferative activity against human KB cells after 72 hrs by sulforhodamine B assay; format: functional, cell-based; in short: as §1
[9] = Antiproliferative activity against human KB/VCR cells after 72 hrs by sulforhodamine B assay; format: functional, cell-based; in short: as §1
[10] = Antiproliferative activity against human MCF7/ADR cells after 72 hrs by sulforhodamine B assay; format: functional, cell-based; settings: NCI/ADR-RES; in short: as §1
[11] = Antiproliferative activity against human K562/A02 cells after 72 hrs by sulforhodamine B assay; format: functional, cell-based; settings: K562/A02, 72 h, in the assay text read “MTT assay” for “sulforhodamine B assay”; in short: as §1

Row | SMILES | IC50 (SGC-7901) | IC50 (HL-60) | IC50 (HeLa) | IC50 (HT-29 [1]) | inhibition (active/not active) [2] | also measured
1 | Fc1ccc(NC(=S)N/N=C/c2ccc3ccccc3n2)cc1 | 32.3 µM | 17 µM | 33.2 µM | 28.5 µM | – | –
2 | N#Cc1ccc(NC(=S)N/N=C/c2ccc3ccccc3n2)cc1 | 23.7 µM | 4.66 µM | 20 µM | 15.6 µM | – | –
3 | Cc1csc2sc(/C=N/NC(N)=S)c(C)c12 | > 100 µM | > 100 µM | 1.12 µM | 57.5 µM | inactive | –
4 | S=C(NCc1ccccc1)N/N=C/c1ccc2ccccc2n1 | 53.7 µM | 21.9 µM | 62.8 µM | 75.7 µM | – | –
5 | S=C(N/N=C/c1ccc2ccccc2n1)Nc1cccc(Cl)c1 | 61.3 µM | 28.8 µM | 52.5 µM | 48.1 µM | – | –
6 | NC(=S)N/N=C/c1nc2ccccc2c2ncccc12 | 7.36 µM | > 100 µM | 21.9 µM | 11.5 µM | Active | –
7 | NC(=S)N/N=C/c1cc2cccnc2s1 | 100 µM | > 100 µM | 6.29 µM | > 100 µM | – | –
8 | COc1cccc(NC(=S)N/N=C/c2ccc3ccccc3n2)c1 | 79.4 µM | 71.2 µM | 74.5 µM | 82.4 µM | – | –
9 | S=C(N/N=C/c1ccc2ccccc2n1)Nc1ccccc1 | 26.5 µM | 9.13 µM | 27.4 µM | 17 µM | – | –
10 | O=c1[nH]cc(F)c(=O)[nH]1 [FLUOROURACIL] | – | – | – | – | – | inhibition in vivo at 50 mg/kg/day (CCRF S-180): 80.7%; Activity (Mus musculus): 27.5 g
11 | FC(F)(F)c1ccccc1NC(=S)N/N=C/c1ccc2ccccc2n1 | 20.7 µM | 13.2 µM | 18.8 µM | 18.1 µM | – | –
12 | Cc1ccc(NC(=S)N/N=C/c2ccc3ccccc3n2)cc1 | 92.9 µM | 78.3 µM | 86 µM | 85.5 µM | – | –
13 | CN(C)C(=S)N/N=C/c1cc2cccnc2s1 | 21.4 µM | > 100 µM | 48.4 µM | 13.4 µM | Active | –
14 | Cc1ccc(NC(=O)N/N=C/c2ccc3ccccc3n2)cc1 | > 100 µM | > 100 µM | > 100 µM | > 100 µM | – | –
15 | NC(=S)N/N=C/c1cc2ccccc2s1 | > 100 µM | > 100 µM | 6.77 µM | 99.2 µM | inactive | –
16 | S=C(N/N=C/c1ccc2ccccc2n1)Nc1ccccc1Br | > 100 µM | > 100 µM | > 100 µM | > 100 µM | – | –
17 | S=C(N/N=C/c1ccc2ccccc2n1)Nc1cccc(Br)c1 | 78.6 µM | 53.8 µM | 70 µM | 58.9 µM | – | –
18 | CC(=O)N(O)CCCCCNC(=O)CCC(=O)N(O)CCCCCNC(=O)CCC(=O)N(O)CCCCCN | – | – | – | – | – | inhibition (Nucleic Acid [3]): Active; Activity (HT-29 [4]): Active; Activity (HT-29 [5]): Active; inhibition (Nucleic Acid [6]): Active; inhibition (Nucleic Acid [7]): Dose-dependent effect; inhibition [8]: inactive
19 | NC(=S)N/N=C/c1ccc2cccnc2n1 | > 100 µM | > 100 µM | > 100 µM | 12.8 µM | inactive | –
20 | CN(C)C(=S)N/N=C/c1ccc2cccnc2n1 | 0.63 µM | 0.56 µM | 0.97 µM | 0.41 µM | Active | –

Row | SMILES | IC50 (SGC-7901) | IC50 (HL-60) | IC50 (HeLa) | IC50 (HT-29 [1]) | inhibition (active/not active) [2] | also measured
21 | FC(F)(F)c1ccc(NC(=S)N/N=C/c2ccc3ccccc3n2)cc1 | 72.2 µM | 34.9 µM | 59.1 µM | 63.9 µM | – | –
22 | CN(C)C(=S)N/N=C/c1nc2ccccc2c2ncccc12 | 0.04 µM | 0.43 µM | 1.72 µM | 0.04 µM | Active | –
23 | S=C(N/N=C/c1ccc2ccccc2n1)Nc1ccc(Cl)cc1 | 87.6 µM | > 100 µM | > 100 µM | 97.2 µM | – | –
24 | Fc1cccc(NC(=S)N/N=C/c2ccc3ccccc3n2)c1 | 79.9 µM | 43.8 µM | 70.1 µM | 74.7 µM | inactive | –
25 | CC[C@]1(O)C[C@H]2CN(CCc3c([nH]c4ccccc34)[C@@](C(=O)OC)(c3cc4c(cc3OC)N(C=O)[C@H]3[C@@](O)(C(=O)OC)[C@H](OC(C)=O)[C@]5(CC)C=CCN6CC[C@]43[C@@H]65)C2)C1 [VINCRISTINE] | – | – | – | – | – | IC50 (KB): 0.01 µM; IC50 [9]: 0.84 µM
26 | Fc1ccccc1NC(=S)N/N=C/c1ccc2ccccc2n1 | > 100 µM | > 100 µM | > 100 µM | > 100 µM | – | –
27 | CN(C)C(=S)N/N=C/c1nc2ccccc2s1 | 0.83 µM | 3.68 µM | 2.1 µM | 0.25 µM | Active | –
28 | S=C(N/N=C/c1ccc2ccccc2n1)Nc1ccc(Br)cc1 | 69.4 µM | 27.5 µM | 56.8 µM | 54.4 µM | – | –
29 | COc1ccc(C)cc1NC(=S)N/N=C/c1ccc2ccccc2n1 | > 100 µM | > 100 µM | > 100 µM | > 100 µM | – | –
30 | CN(C)C(=S)N/N=C/c1cnc2ccccc2n1 | 0.17 µM | 0.09 µM | 0.75 µM | 0.45 µM | Active | –
31 | NC(=S)N/N=C/c1nc2ccccc2s1 | > 100 µM | > 100 µM | 5.35 µM | > 100 µM | inactive | –
32 | CC(C)c1cccc(C(C)C)c1NC(=S)N/N=C/c1ccc2ccccc2n1 | 23.5 µM | 19.5 µM | 16.4 µM | 20.7 µM | – | –
33 | NC(=S)N/N=C/c1cnc2ccccc2n1 | > 100 µM | > 100 µM | > 100 µM | > 100 µM | – | –
34 | NC(=S)N/N=C/c1ccc2ccccc2n1 | 32.7 µM | > 100 µM | 0.96 µM | 100 µM | inactive | –
35 | Cc1ccccc1NC(=S)N/N=C/c1ccc2ccccc2n1 | > 100 µM | 73.2 µM | > 100 µM | 42.2 µM | inactive | –
36 | COc1ccc(NC(=S)N/N=C/c2ccc3ccccc3n2)cc1 | 89.6 µM | 43.8 µM | 72.6 µM | 82.3 µM | – | –
37 | Cc1cccc(NC(=S)N/N=C/c2ccc3ccccc3n2)c1 | > 100 µM | > 100 µM | > 100 µM | > 100 µM | – | –
38 | COc1cccc2c1C(=O)c1c(O)c3c(c(O)c1C2=O)C[C@@](O)(C(=O)CO)C[C@@H]3O[C@H]1C[C@H](N)[C@H](O)[C@H](C)O1 [DOXORUBICIN HYDROCHLORIDE] | – | – | – | – | – | IC50 [10]: 44.9 µM; IC50 [11]: 23.8 µM
39 | COc1ccccc1NC(=S)N/N=C/c1ccc2ccccc2n1 | > 100 µM | 91.7 µM | > 100 µM | > 100 µM | – | –
